Source: ChEMBL document CHEMBL3526002, “Tissue distribution and identification of radioactivity components at elimination phase after oral administration of [¹⁴C]CS-1036, an α-amylase inhibitor, to rats” (Drug Metab Dispos, 2013)

Columns and labels:
Set-up in all cases: dose 5 mg/kg, dosed compound name [14C]CS-1036, route oral
Settings in all cases: in vivo
[1] = Drug uptake in albino F344/DuCrlCrlj rat epididymis assessed as ng equivalent of CS-1036 at 5 mg/kg, po after 8 hrs by liquid scintillation counting; type: ADME, organism-based
Blood = experiment: Drug uptake in albino F344/DuCrlCrlj rat blood assessed as ng equivalent of CS-1036 at 5 mg/kg, po after 72 hrs by liquid scintillation counting; type: ADME, organism-based
Outline: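 Male F344/DuCrlCrlj rats (159–167 g; n = 3 per time point) received a single oral dose of [14C]CS-1036 at 5 mg/kg. Blood was taken from the abdominal aorta at 1, 4, 8, 24, 72, 168 and 336 h. Radioactivity was counted by LSC with external-standard efficiency correction. Results were converted to ng equivalent of CS-1036/ml using specific activity and sample volume, and reported as mean + S.D.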

Thymus [2] = experiment: Drug uptake in albino F344/DuCrlCrlj rat thymus at 5 mg/kg, po after 72 hrs by liquid scintillation counting; type: ADME, organism-based
[3] = Drug uptake in albino F344/DuCrlCrlj rat urinary bladder assessed as ng equivalent of CS-1036 at 5 mg/kg, po after 336 hrs by liquid scintillation counting; type: ADME, organism-based
Thymus [4] = experiment: Drug uptake in albino F344/DuCrlCrlj rat thymus at 5 mg/kg, po after 1 hr by liquid scintillation counting; type: ADME, organism-based
Zone of skin [5] = experiment: Drug uptake in albino F344/DuCrlCrlj rat skin assessed as ng equivalent of CS-1036 at 5 mg/kg, po after 8 hrs by liquid scintillation counting; type: ADME, organism-based
[6] = Drug uptake in albino F344/DuCrlCrlj rat bone marrow at 5 mg/kg, po after 72 hrs by liquid scintillation counting; type: ADME, organism-based
Harderian gland [7] = experiment: Drug uptake in albino F344/DuCrlCrlj rat harderian gland assessed as ng equivalent of CS-1036 at 5 mg/kg, po after 8 hrs by liquid scintillation counting; type: ADME, organism-based
Stomach [8] = experiment: Drug uptake in albino F344/DuCrlCrlj rat stomach assessed as ng equivalent of CS-1036 at 5 mg/kg, po after 4 hrs by liquid scintillation counting; type: ADME, organism-based
Large intestine [9] = experiment: Drug uptake in albino F344/DuCrlCrlj rat large intestine at 5 mg/kg, po after 4 hrs by liquid scintillation counting; type: ADME, organism-based
[10] = Drug uptake in albino F344/DuCrlCrlj rat mandibular gland assessed as ng equivalent of CS-1036 at 5 mg/kg, po after 168 hrs by liquid scintillation counting; type: ADME, organism-based
Zone of skin [11] = experiment: Drug uptake in albino F344/DuCrlCrlj rat skin assessed as ng equivalent of CS-1036 at 5 mg/kg, po after 4 hrs by liquid scintillation counting; type: ADME, organism-based
[12] = Drug uptake in albino F344/DuCrlCrlj rat fat assessed as ng equivalent of CS-1036 at 5 mg/kg, po after 336 hrs by liquid scintillation counting; type: ADME, organism-based, Adipose tissue
Outline: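 Male F344/DuCrlCrlj rats (bought at 7 weeks, acclimatized 5–6 days; 159–167 g; n = 3 per time point) received a single oral dose of [14C]CS-1036 at 5 mg/kg. White adipose tissue was collected after abdominal aortic bleeding at 1, 4, 8, 24, 72, 168 or 336 h. Samples were counted by LSC with external-standard efficiency correction. Results were converted to ng equivalents per g from specific activity and sample weight.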

Zone of skin [13] = experiment: Drug uptake in albino F344/DuCrlCrlj rat skin at 5 mg/kg, po after 72 hrs by liquid scintillation counting; type: ADME, organism-based
Small intestine = experiment: Drug uptake in albino F344/DuCrlCrlj rat small intestine at 5 mg/kg, po after 72 hrs by liquid scintillation counting; type: ADME, organism-based
[14] = Drug uptake in albino F344/DuCrlCrlj rat brown fat at 5 mg/kg, po after 4 hrs by liquid scintillation counting; type: ADME, organism-based, Brown adipose tissue
Pancreas = experiment: Drug uptake in albino F344/DuCrlCrlj rat pancreas at 5 mg/kg, po after 4 hrs by liquid scintillation counting; type: ADME, organism-based
[15] = Drug uptake in albino F344/DuCrlCrlj rat eyeball assessed as ng equivalent of CS-1036 at 5 mg/kg, po after 72 hrs by liquid scintillation counting; type: ADME, organism-based
[16] = Drug uptake in albino F344/DuCrlCrlj rat testis at 5 mg/kg, po after 24 hrs by liquid scintillation counting; type: ADME, organism-based
Large intestine [17] = experiment: Drug uptake in albino F344/DuCrlCrlj rat large intestine at 5 mg/kg, po after 168 hrs by liquid scintillation counting; type: ADME, organism-based
Liver = experiment: Drug uptake in albino F344/DuCrlCrlj rat liver assessed as ng equivalent of CS-1036 at 5 mg/kg, po after 24 hrs by liquid scintillation counting; type: ADME, organism-based
Plasma = experiment: Drug uptake in albino F344/DuCrlCrlj rat plasma assessed as ng equivalent of CS-1036 at 5 mg/kg, po after 4 hrs by liquid scintillation counting; type: ADME, organism-based
[18] = Drug uptake in albino F344/DuCrlCrlj rat brown fat at 5 mg/kg, po after 8 hrs by liquid scintillation counting; type: ADME, organism-based, Brown adipose tissue
Heart [19] = experiment: Drug uptake in albino F344/DuCrlCrlj rat heart at 5 mg/kg, po after 168 hrs by liquid scintillation counting; type: ADME, organism-based
[20] = Drug uptake in albino F344/DuCrlCrlj rat testis at 5 mg/kg, po after 168 hrs by liquid scintillation counting; type: ADME, organism-based
Lung [21] = experiment: Drug uptake in albino F344/DuCrlCrlj rat lung assessed as ng equivalent of CS-1036 at 5 mg/kg, po after 8 hrs by liquid scintillation counting; type: ADME, organism-based
[22] = Drug uptake in albino F344/DuCrlCrlj rat urinary bladder assessed as ng equivalent of CS-1036 at 5 mg/kg, po after 1 hr by liquid scintillation counting; type: ADME, organism-based
Stomach [23] = experiment: Drug uptake in albino F344/DuCrlCrlj rat stomach at 5 mg/kg, po after 1 hr by liquid scintillation counting; type: ADME, organism-based
Heart [24] = experiment: Drug uptake in albino F344/DuCrlCrlj rat heart at 5 mg/kg, po after 4 hrs by liquid scintillation counting; type: ADME, organism-based
Stomach [25] = experiment: Drug uptake in albino F344/DuCrlCrlj rat stomach assessed as ng equivalent of CS-1036 at 5 mg/kg, po after 168 hrs by liquid scintillation counting; type: ADME, organism-based
[26] = Drug uptake in albino F344/DuCrlCrlj rat trachea at 5 mg/kg, po after 4 hrs by liquid scintillation counting; type: ADME, organism-based
Harderian gland [27] = experiment: Drug uptake in albino F344/DuCrlCrlj rat harderian gland assessed as ng equivalent of CS-1036 at 5 mg/kg, po after 4 hrs by liquid scintillation counting; type: ADME, organism-based
Kidney = experiment: Drug uptake in albino F344/DuCrlCrlj rat kidney at 5 mg/kg, po after 24 hrs by liquid scintillation counting; type: ADME, organism-based
[28] = Drug uptake in albino F344/DuCrlCrlj rat urinary bladder assessed as ng equivalent of CS-1036 at 5 mg/kg, po after 24 hrs by liquid scintillation counting; type: ADME, organism-based
Lung [29] = experiment: Drug uptake in albino F344/DuCrlCrlj rat lung assessed as ng equivalent of CS-1036 at 5 mg/kg, po after 72 hrs by liquid scintillation counting; type: ADME, organism-based

Radiolabel recovery [1]: 37.8 ngequiv/g
Radiolabel recovery (Blood): 6.6 ngequiv/ml
Radiolabel recovery (Thymus [2]): 48.3 ngequiv/g
Radiolabel recovery [3]: 5.5 ngequiv/g
Radiolabel recovery (Thymus [4]): 23.2 ngequiv/g
Radiolabel recovery (Zone of skin [5]): 71.6 ngequiv/g
Radiolabel recovery [6]: 98.9 ngequiv/g
Radiolabel recovery (Harderian gland [7]): 24.5 ngequiv/g
Radiolabel recovery (Stomach [8]): 41 ngequiv/g
Radiolabel recovery (Large intestine [9]): 5930 ngequiv/g
Radiolabel recovery [10]: 7 ngequiv/g
Radiolabel recovery (Zone of skin [11]): 9.6 ngequiv/g
Radiolabel recovery [12]: 63 ngequiv/g
Radiolabel recovery (Zone of skin [13]): 91.5 ngequiv/g
Radiolabel recovery (Small intestine): 41.3 ngequiv/g
Radiolabel recovery [14]: 25.8 ngequiv/g
Radiolabel recovery (Pancreas): 249 ngequiv/g
Radiolabel recovery [15]: 1.72 ngequiv/g
Radiolabel recovery [16]: 31.4 ngequiv/g
Radiolabel recovery (Large intestine [17]): 26.4 ngequiv/g
Radiolabel recovery (Liver): 37 ngequiv/g
Radiolabel recovery (Plasma): 26.7 ngequiv/ml
Radiolabel recovery [18]: 28.9 ngequiv/g
Radiolabel recovery (Heart [19]): 13.8 ngequiv/g
Radiolabel recovery [20]: 9.95 ngequiv/g
Radiolabel recovery (Lung [21]): 72.1 ngequiv/g
Radiolabel recovery [22]: 520 ngequiv/g
Radiolabel recovery (Stomach [23]): 1670 ngequiv/g
Radiolabel recovery (Heart [24]): 36 ngequiv/g
Radiolabel recovery (Stomach [25]): 11.2 ngequiv/g
Radiolabel recovery [26]: 31.1 ngequiv/g
Radiolabel recovery (Harderian gland [27]): 5.1 ngequiv/g
Radiolabel recovery (Kidney): 137 ngequiv/g
Radiolabel recovery [28]: 8.6 ngequiv/g
Radiolabel recovery (Lung [29]): 5.1 ngequiv/g
SMILES: C[C@H]1O[C@@H](O[C@H]2[C@H](O)[C@@H](O)[C@@H](O[14C@H]3[14C@H](O)[14CH2]N[14C@@H]3[14CH2]O)O[C@@H]2CO)[C@H](O)[C@@H](O)[C@@H]1O
